What was measured:
pYStat3 = assay: Immunoblotting of pStat3 in treated U251MG cells; format: cell-based, human; details: 5 μM, glioma cells, immunoblotting
How it was run: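 Whole-cell lysates from U251MG cells given test compound at 5 μM for 0–24 h, or at 0–5 μM for 2 h. Immunoblotted for pY705Stat3 and total Stat3, with GAPDH as loading reference.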

Stat3 = Stat3 DNA-binding activity/EMSA of nuclear extracts from treated glioma cells; format: cell-based, human; details: 5 μM, glioma cells, EMSA
Stat3:Stat3 = Stat3:Stat3 (Mus musculus, UniProt P42227); assay: Cell-free EMSA, nuclear extracts pre-incubated with compound, hSIE probe; format: biochemical; details: 5 μM, 30 min pre-incubation, NIH3T3/v-Src nuclear extracts
Stat3:Stat3, sequence (P42227 2-770 limits assumed): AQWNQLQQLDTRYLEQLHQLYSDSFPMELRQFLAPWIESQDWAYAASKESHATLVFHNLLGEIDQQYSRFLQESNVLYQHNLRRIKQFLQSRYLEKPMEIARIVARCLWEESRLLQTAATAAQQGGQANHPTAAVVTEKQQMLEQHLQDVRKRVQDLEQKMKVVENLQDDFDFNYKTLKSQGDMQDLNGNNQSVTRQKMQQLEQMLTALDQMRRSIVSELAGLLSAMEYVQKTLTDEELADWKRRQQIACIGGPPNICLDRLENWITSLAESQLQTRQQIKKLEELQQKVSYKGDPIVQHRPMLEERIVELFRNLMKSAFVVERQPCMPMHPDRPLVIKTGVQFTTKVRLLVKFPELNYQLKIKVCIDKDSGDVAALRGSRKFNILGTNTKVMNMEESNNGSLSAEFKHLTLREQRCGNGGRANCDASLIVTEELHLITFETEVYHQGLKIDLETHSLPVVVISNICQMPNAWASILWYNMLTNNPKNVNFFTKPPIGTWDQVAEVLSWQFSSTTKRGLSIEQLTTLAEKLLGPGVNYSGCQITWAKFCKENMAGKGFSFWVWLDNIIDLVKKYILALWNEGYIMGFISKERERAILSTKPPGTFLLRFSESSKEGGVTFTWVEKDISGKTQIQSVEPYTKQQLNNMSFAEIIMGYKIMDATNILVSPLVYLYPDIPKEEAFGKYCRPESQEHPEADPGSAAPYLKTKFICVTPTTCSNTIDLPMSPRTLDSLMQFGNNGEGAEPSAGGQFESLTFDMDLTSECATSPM
Stat1:Stat1 = target: T1, Stat1:Stat1 (Mus musculus, UniProt P42225); assay: Cell-free EMSA, EGF-stimulated NIH3T3/hEGFR nuclear extracts; format: biochemical; details: 5 μM, 30 min pre-incubation
T1 sequence (P42225 2-749 limits assumed): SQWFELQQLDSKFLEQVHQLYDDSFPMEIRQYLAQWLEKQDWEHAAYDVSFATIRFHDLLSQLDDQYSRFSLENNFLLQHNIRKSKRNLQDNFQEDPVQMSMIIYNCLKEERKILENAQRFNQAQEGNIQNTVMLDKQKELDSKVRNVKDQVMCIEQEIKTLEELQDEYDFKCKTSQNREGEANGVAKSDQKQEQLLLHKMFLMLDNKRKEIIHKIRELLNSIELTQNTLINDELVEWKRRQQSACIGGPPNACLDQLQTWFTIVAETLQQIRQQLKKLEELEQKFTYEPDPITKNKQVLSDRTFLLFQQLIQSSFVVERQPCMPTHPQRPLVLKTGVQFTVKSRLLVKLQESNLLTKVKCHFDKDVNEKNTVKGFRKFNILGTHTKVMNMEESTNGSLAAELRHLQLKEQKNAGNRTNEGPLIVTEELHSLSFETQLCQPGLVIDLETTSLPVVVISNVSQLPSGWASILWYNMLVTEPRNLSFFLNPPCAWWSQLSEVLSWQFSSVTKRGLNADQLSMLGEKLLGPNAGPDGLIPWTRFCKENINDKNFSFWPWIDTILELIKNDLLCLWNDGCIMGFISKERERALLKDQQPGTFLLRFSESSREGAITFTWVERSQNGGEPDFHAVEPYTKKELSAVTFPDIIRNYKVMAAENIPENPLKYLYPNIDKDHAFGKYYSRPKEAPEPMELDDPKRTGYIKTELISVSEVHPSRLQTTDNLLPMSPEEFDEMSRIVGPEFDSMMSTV
How it was run: (§1)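 Nuclear extracts from EGF-stimulated NIH3T3/hEGFR fibroblasts, containing active Stat1, Stat3 and Stat5, preincubated with 5 μM test compound for 30 min at room temperature. Then incubated 30 min with 32P-labelled probe before EMSA: hSIE (Stat1/Stat3 binding) or MGFe (bovine β-casein element; Stat1/Stat5 binding). STAT:DNA bands quantified as percent of control.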

Stat5:Stat5 = assay: Cell-free EMSA, EGF-stimulated NIH3T3/hEGFR nuclear extracts, MGFe probe; format: biochemical, mouse; details: 5 μM, 30 min pre-incubation
How it was run: as §1

G10 cells = assay: Growth of glioma patient-derived xenograft cells in vitro; format: cell-based; details: Homo sapiens, read-out: inhibitory activity against growth of G10 cells
G22 cells [1] = assay: as above; format: cell-based; details: Homo sapiens, read-out: inhibitory activity against growth of G22 cells
G12 cells = assay: as above; format: cell-based; details: Homo sapiens, read-out: inhibitory activity against G12 cell growth
[2] = test system: U251MG subcutaneous tumor xenografts; assay: Subcutaneous glioma xenograft tumor growth; format: in vivo, mouse; details: 2 mg/kg, oral gavage, 33 days
How it was run: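 Female athymic nude mice, 4 weeks old, injected subcutaneously in the left flank with 7.3 ×10^6 U251MG cells in PBS/matrigel. At 20 days (tumours 170–250 mm3), mice grouped by matched mean tumour size. Dosed 2 mg/kg by oral gavage in 1% DMSO vehicle, three times weekly, for 33 days. Caliper volumes (V = 0.52 × a2 × b) and body weights recorded; paired t test against vehicle.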

[3] = Body weights and signs of toxicity in tumor-bearing mice; format: in vivo; details: 2 mg/kg, oral gavage, 33 days
pStat3 [4] = assay: Immunoblots of tumor tissue lysates from treated mice; format: in vivo, mouse; details: four-to-five cases out of six
How it was run: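 After oral dosing, lysates of residual subcutaneous U251MG tumour tissue from treated and 1% DMSO vehicle mice. Immunoblotted for pStat3 and Stat3, with GAPDH as loading reference.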

U251MG cells [5] = assay: Colony survival assay; format: cell-based, human; details: 1 μM, treated once
How it was run: (§2)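 Cells seeded as single cells at 250 per well and treated once the next day with test compound (0–5 μM) for 72 h. Grown until large colonies were visible: 1 week for NIH3T3, 2 weeks for U251MG. Colonies stained with crystal violet for 4 h and counted.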

NIH3T3 cells = assay: Colony survival assay; format: cell-based, mouse; details: 2.5 μM or less
How it was run: as §2

U251MG cells [6] = assay: BrdU incorporation assay; format: cell-based, human; details: 5 μM, at 24 h
How it was run: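 U251MG cells on glass coverslips exposed to DMSO or 5 μM test compound for 3–24 h. BrdU (10 micromolar) added for the final 2 h. Fixed in 4% paraformaldehyde for 10 min, stained with anti-BrdU antibody and counterstained with DAPI. Imaged by fluorescence microscopy, and cells counted.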

U251MG cells [7] = assay: Scratch assay for migration; format: cell-based, human; details: 5 μM, 19-h treatment
How it was run: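 Sub-confluent U251MG monolayers wounded with pipette tips and treated once with test compound (0–5 μM) or DMSO vehicle. Cells allowed to migrate into the denuded area over 19 h, then imaged by microscopy at 10×.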

U251MG cells [8] = assay: Immunofluorescence staining/confocal microscopy of mitosis; format: cell-based, human; details: 15 h treatment
How it was run: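 U251MG cells on coverslips synchronised by double thymidine block (2 mM) and released for 9 h. Then given DMSO, 100 nM paclitaxel or 8 μM test compound for 15 h. Fixed in 4% paraformaldehyde, permeabilised with 0.1% digitonin and blocked in 0.2% BSA. Stained with anti-β-tubulin (1:350) and anti-MAP1B (1:300) for 1 h at room temperature, then fluorescent secondaries and DAPI; confocal imaging.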

G22 cells [9] = assay: 3D spheroid assay; format: cell-based, human; details: 5 μM, treated once
pStat3 [10] = assay: Immunoblotting of pStat3 in patient-derived xenograft cells; format: cell-based, human; details: 5 μM, 3 h
How it was run: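 Glioma patient-derived xenograft G22 cells (DMEM, 5–10% heat-inactivated FBS) given 5 μM test compound for 0–24 h. Whole-cell lysates immunoblotted for pStat3 and Stat3, with GAPDH as loading reference.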

pStat1 = assay: Immunoblotting, EGF-stimulated NIH3T3/hEGFR fibroblasts; format: cell-based, mouse; details: 5 μM pre-treatment
How it was run: (§3)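 NIH3T3/hEGFR fibroblasts pretreated with or without 5 μM test compound for 3 h, then stimulated with 1 μg/ml EGF for 12 min. Whole-cell lysates, equal total protein, immunoblotted for pStat1/Stat1, pStat5/Stat5 and pErk1/2/Erk1/2.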

pStat5 = assay: as above; format: cell-based, mouse; details: 5 μM pre-treatment
How it was run: as §3

pErk1/2MAPK [11] = assay: as above; format: cell-based, mouse; details: 5 μM pre-treatment
How it was run: as §3

pS-Akt = assay: Immunoblotting, U251MG glioma cells; format: cell-based, human; details: 5 μM
How it was run: (§4)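 U251MG cells given 5 μM test compound for 0–24 h. Whole-cell lysates of equal total protein immunoblotted for pErk1/2, Erk1/2, pS-Akt, Akt, pJAK2, JAK2, SOCS3 and PTP1B, with β-actin or GAPDH as loading reference.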

pErk1/2MAPK [12] = assay: Immunoblotting, U251MG glioma cells; format: cell-based, human; details: 5 μM
How it was run: as §4

[13] = test system: suppressors of cytokine signaling (SOCS)3; assay: Immunoblotting, U251MG glioma cells; format: cell-based, human; details: 5 μM
How it was run: as §4

[14] = test system: protein tyrosine phosphatase (PTP)1B; assay: Immunoblotting, U251MG glioma cells; format: cell-based, human; details: 5 μM
How it was run: as §4

pJAK2 = assay: Immunoblotting, U251MG glioma cells; format: cell-based, human; details: 5 μM
How it was run: as §4

[15] = test system: c-Myc, Bcl-2, Mcl-1 and Bcl-xL expression; assay: Immunoblots of Stat3-regulated gene products in U251MG cells; format: cell-based, human; details: 5 μM
How it was run: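 Whole-cell lysates prepared from U251MG cells given 5 μM test compound for 0–24 h, with 0.025% DMSO as control. Immunoblotted for c-Myc, Bcl-2, Bcl-xL, Mcl-1, pStat3 and Stat3, with GAPDH as loading reference.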

Structure (SMILES): C/C=C(\C)C(=O)O[C@H]1C[C@@H](C)[C@]2(O)CC[C@](C)(/C=C3/OC(=O)C(COC(C)=O)=C31)O2 [Compound 6]
- effect on pStat3 in treated tumor cells (pYStat3): strongly inhibited
- effect on Stat3 DNA-binding activity in treated tumor cells (Stat3): strongly inhibited
- Stat3:Stat3/DNA-binding activity (complexation), cell-free EMSA (Stat3:Stat3): diminished
- effect on Stat1:Stat1 activity, cell-free EMSA (Stat1:Stat1): weak effects
- effect on Stat5:Stat5 activity, cell-free EMSA (Stat5:Stat5): weak effects
- inhibition at 5 µM (G10 cells): 45 to 60%
- inhibition at 5 µM (G22 cells [1]): 45 to 60%
- inhibition at 5 µM (G12 cells): 25 to 35%
- growth of subcutaneous U251MG xenografts [2]: inhibited growth
- body weights or obvious signs of toxicity [3]: No significant changes
- pStat3 and Stat3 levels in residual tumor tissues (pStat3 [4]): lower
- U251MG colony formation (U251MG cells [5]): completely inhibited
- effects on NIH3T3 colony numbers (NIH3T3 cells): moderate or none
- cell proliferation measured by BrdU incorporation (U251MG cells [6]): significantly impaired
- migration into the denuded area (U251MG cells [7]): slowed migration
- chromatid structures and sister-chromatids segregation (mitosis) (U251MG cells [8]): caused defects
- 3D spheroid growth (G22 cells [9]): decreased 3D spheroid growth
- effect on Phospho-Stat3 in G22 cells (pStat3 [10]): strongly inhibited
- effect on EGF-stimulated pStat1 levels (pStat1): no effect
- effect on EGF-stimulated pStat5 levels (pStat5): no effect
- effect on EGF-stimulated pErk1/2MAPK levels (pErk1/2MAPK [11]): no effect
- effect on pS-Akt levels (pS-Akt): no effects
- effect on pErk1/2MAPK levels (pErk1/2MAPK [12]): no effects
- effect on SOCS3 levels [13]: no effects
- effect on PTP1B levels [14]: no effects
- effect on pJAK2 (pJAK2): apparent moderate increase
- c-Myc, Bcl-2, Mcl-1 and Bcl-xL expression [15]: down regulated
